Test results: ChEMBL document CHEMBL4311965, “Antimicrobial activity of amphipathic α,α-disubstituted β-amino amide derivatives against ESBL - CARBA producing multi-resistant bacteria; effect of halogenation, lipophilicity and cationic character” (Eur J Med Chem, 2019)
In brackets after ≈: the same amount, converted by molar mass.

Assays:
Pseudomonas aeruginosa [1] = assay: Antibacterial activity against multidrug-resistant Pseudomonas aeruginosa K34-73 producing Verona integron encoded metallo beta-lactamse-4 cultured in MHB medium assessed as reduction in bacterial growth incubated for 24 hrs by microdilution susceptibility test; type: functional; conditions: K34-73, 24 h
How it was run: (§1)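 Broth microdilution per CLSI M07-A9 (modified). Working solutions made from concentrated DMSO stocks kept at r.t., diluted in double-distilled water, final DMSO <1%. Inoculum 1–1.2 x 10⁶ cells/mL in Mueller-Hinton broth, mixed 1:1 with compound. 37 °C, 24 h, four parallels. Read as OD₆₀₀. Where precipitation left residual OD, the point of major OD decrease was taken as the inhibitory concentration.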

Acinetobacter baumannii [2] = assay: Antibacterial activity against multidrug-resistant Acinetobacter baumannii K47-42 producing oxcillinase-23 cultured in MHB medium assessed as reduction in bacterial growth incubated for 24 hrs by microdilution susceptibility test; type: functional; conditions: K47-42, 24 h; how it was run: as §1
Pseudomonas aeruginosa [3] = assay: Antibacterial activity against multidrug-resistant Pseudomonas aeruginosa 50692172 producing New Delhi metallo-beta-lactamase-1 cultured in MHB medium assessed as reduction in bacterial growth incubated for 24 hrs by microdilution susceptibility test; type: functional; conditions: Pseudomonas aeruginosa, 50692172, 24 h; how it was run: as §1
Staphylococcus aureus [4] = assay: Antibacterial activity against multidrug-resistant Staphylococcus aureus WIS cultured in MHB medium assessed as reduction in bacterial growth incubated for 24 hrs by microdilution susceptibility test; type: functional; how it was run: as §1
[5] = Selectivity index, ratio of EC50 for hemolytic activity against human RBC to MIC for antibacterial activity against Staphylococcus aureus ATCC 9144; type: toxicity; conditions: human red blood cells (RBC)
How it was run: (§2)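 Selectivity index is the RBC haemolysis EC50 divided by the MIC against the E. coli or S. aureus reference strain.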

[6] = Selectivity index, ratio of EC50 for hemolytic activity against human RBC to MIC for antibacterial activity against Escherichia coli ATCC 25922; type: toxicity; conditions: human red blood cells (RBC); how it was run: as §2
Klebsiella pneumoniae [7] = assay: Antibacterial activity against multidrug-resistant Klebsiella pneumoniae 50625602 producing oxcillinase-245 cultured in MHB medium assessed as reduction in bacterial growth incubated for 24 hrs by microdilution susceptibility test; type: functional; conditions: Klebsiella pneumoniae, 50625602, 24 h; how it was run: as §1
Escherichia coli [8] = assay: Antibacterial activity against multidrug-resistant Escherichia coli 50579417 producing oxcillinase-48 cultured in MHB medium assessed as reduction in bacterial growth incubated for 24 hrs by microdilution susceptibility test; type: functional; conditions: Escherichia coli, 50579417, 24 h; how it was run: as §1
Staphylococcus aureus [9] = assay: Antibacterial activity against multidrug-resistant Staphylococcus aureus IHT 99040 cultured in MHB medium assessed as reduction in bacterial growth incubated for 24 hrs by microdilution susceptibility test; type: functional; conditions: IHT 99040, 24 h; how it was run: as §1
Acinetobacter baumannii [10] = assay: Antibacterial activity against multidrug-resistant Acinetobacter baumannii K55-13 producing oxcillinase-24 cultured in MHB medium assessed as reduction in bacterial growth incubated for 24 hrs by microdilution susceptibility test; type: functional; conditions: K55-13, 24 h; how it was run: as §1
Acinetobacter baumannii [11] = assay: Antibacterial activity against multidrug-resistant Acinetobacter baumannii K44-35 producing oxcillinase-23 cultured in MHB medium assessed as reduction in bacterial growth incubated for 24 hrs by microdilution susceptibility test; type: functional; conditions: K44-35, 24 h; how it was run: as §1
Klebsiella pneumoniae [12] = assay: Antibacterial activity against multidrug-resistant Klebsiella pneumoniae K66-45 producing New Delhi metallo-beta-lactamase-1 cultured in MHB medium assessed as reduction in bacterial growth incubated for 24 hrs by microdilution susceptibility test; type: functional; conditions: K66-45, 24 h; how it was run: as §1
Acinetobacter baumannii [13] = assay: Antibacterial activity against multidrug-resistant Acinetobacter baumannii K12-21 producing oxcillinase-58 cultured in MHB medium assessed as reduction in bacterial growth incubated for 24 hrs by microdilution susceptibility test; type: functional; conditions: K12-21, 24 h; how it was run: as §1
Pseudomonas aeruginosa [14] = assay: Antibacterial activity against Pseudomonas aeruginosa PA01 DSM 19880 (ATCC 15692) cultured in MHB medium assessed as no bacterial growth incubated at 37 degC for 24 hrs by microdilution susceptibility test; type: functional; conditions: PAO1 DSM 19880 (ATCC 15692)
How it was run: (§3)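 Broth microdilution per CLSI M07-A9 with modifications. Inoculum about 2.5–3 x 10⁴ cells/mL in Mueller-Hinton broth, mixed 1:1 with test derivative. DMSO stocks diluted in double-distilled water, final DMSO <1%. Incubation 24 h at 37 °C (20 °C for C. glutamicum). Growth and sterility controls included; oxytetracycline reference.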

Escherichia coli [15] = assay: Antibacterial activity against multidrug-resistant Escherichia coli 50739822 producing New Delhi metallo-beta-lactamase-1 cultured in MHB medium assessed as reduction in bacterial growth incubated for 24 hrs by microdilution susceptibility test; type: functional; conditions: Escherichia coli, 50739822, 24 h; how it was run: as §1
[16] = tested on: Corynebacterium glutamicum; assay: Antibacterial activity against Corynebacterium glutamicum ATCC 13032 cultured in MHB medium assessed as no bacterial growth incubated at 20 degC for 24 hrs by microdilution susceptibility test; type: functional; conditions: ATCC 13032, 24 h; how it was run: as §3
Pseudomonas aeruginosa [17] = assay: Antibacterial activity against multidrug-resistant Pseudomonas aeruginosa K44-24 producing imipenem-type carbapenemase-14 cultured in MHB medium assessed as reduction in bacterial growth incubated for 24 hrs by microdilution susceptibility test; type: functional; conditions: K44-24, 24 h; how it was run: as §1
Escherichia coli [18] = assay: Antibacterial activity against multidrug-resistant Escherichia coli 50857972 producing imipenem-type carbapenemase-26 cultured in MHB medium assessed as reduction in bacterial growth incubated for 24 hrs by microdilution susceptibility test; type: functional; conditions: Escherichia coli, 50857972, 24 h; how it was run: as §1
Klebsiella pneumoniae [19] = assay: Antibacterial activity against multidrug-resistant Klebsiella pneumoniae K47-25 producing carbapenemase-2 cultured in MHB medium assessed as reduction in bacterial growth incubated for 24 hrs by microdilution susceptibility test; type: functional; conditions: K47-25, 24 h; how it was run: as §1
Klebsiella pneumoniae [20] = assay: Antibacterial activity against multidrug-resistant Klebsiella pneumoniae 50531633 producing New Delhi metallo-beta-lactamase-1 and oxcillinase-181 cultured in MHB medium assessed as reduction in bacterial growth incubated for 24 hrs by microdilution susceptibility test; type: functional; conditions: Klebsiella pneumoniae, 50531633, 24 h; how it was run: as §1
Erythrocyte = assay: Hemolytic activity against human RBC incubated for 1 hr; type: cell-based
How it was run: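 Heparinized human blood washed three times in warm PBS and set to 10% hct. Erythrocytes at 1% v/v final, with compound in PBS (DMSO <1%), shaken 1 h at 37 °C and then centrifuged. Supernatant absorbance read at 405 and 545 nm after PBS background subtraction. Haemolysis taken relative to 1% Triton X-100. Three independent replicates, EC50 averaged.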

Enterococcus faecium = assay: Antibacterial activity against multidrug-resistant Enterococcus faecium 50673722 cultured in BHIB medium assessed as reduction in bacterial growth incubated for 24 hrs by microdilution susceptibility test; type: functional; conditions: Enterococcus faecium, 50673722, 24 h
How it was run: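 Enterococci grown in Brain Heart Infusion broth, otherwise broth microdilution per CLSI M07-A9 (modified). Concentrated DMSO stocks kept at r.t. and diluted in double-distilled water, final DMSO <1%. Inoculum 1–1.2 x 10⁶ cells/mL mixed 1:1 with compound. 37 °C, 24 h, four parallels. OD₆₀₀ read-out, lowest concentration with no growth.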

Escherichia coli [21] = assay: Antibacterial activity against multidrug-resistant Escherichia coli 50639799 producing Verona integron encoded metallo beta-lactamse-29 cultured in MHB medium assessed as reduction in bacterial growth incubated for 24 hrs by microdilution susceptibility test; type: functional; conditions: Escherichia coli, 50639799, 24 h; how it was run: as §1

SMILES	MIC (Pseudomonas aeruginosa [1]) [µg/mL]	MIC (Acinetobacter baumannii [2]) [µg/mL]	MIC (Pseudomonas aeruginosa [3]) [µg/mL]	MIC (Staphylococcus aureus [4]) [µg/mL]	selectivity ratio [5]	selectivity ratio [6]	MIC (Klebsiella pneumoniae [7]) [µg/mL]	MIC (Escherichia coli [8]) [µg/mL]	MIC (Staphylococcus aureus [9]) [µg/mL]	MIC (Acinetobacter baumannii [10]) [µg/mL]	MIC (Acinetobacter baumannii [11]) [µg/mL]	MIC (Klebsiella pneumoniae [12]) [µg/mL]	MIC (Acinetobacter baumannii [13]) [µg/mL]	MIC (Pseudomonas aeruginosa [14]) [µg/mL]	MIC (Escherichia coli [15]) [µg/mL]	MIC [16] [µg/mL]	MIC (Pseudomonas aeruginosa [17]) [µg/mL]	MIC (Escherichia coli [18]) [µg/mL]	MIC (Klebsiella pneumoniae [19]) [µg/mL]	MIC (Klebsiella pneumoniae [20]) [µg/mL]	further results
NCCNC(=O)C(CN)(Cc1ccc(C(F)(F)F)cc1)Cc1ccc(C(F)(F)F)cc1	> 32	> 32	> 32	> 32	36	18	32 (≈ 71.5 µM)	> 32	> 32	> 32	> 32	> 32	> 32	32 (≈ 71.5 µM)	32 (≈ 71.5 µM)	4 (≈ 8.94 µM)	> 32	32 (≈ 71.5 µM)	> 32	32 (≈ 71.5 µM)	EC50 (Erythrocyte): 289 µg/mL (≈ 646 µM); MIC (Enterococcus faecium): 16 µg/mL (≈ 35.8 µM); MIC (Escherichia coli [21]): > 32 µg/mL
NCCNCC(CN)(Cc1ccc(F)c2ccccc12)Cc1ccc(F)c2ccccc12	16 (≈ 36.9 µM)	16 (≈ 36.9 µM)	16 (≈ 36.9 µM)	4 (≈ 9.23 µM)	14	7	8 (≈ 18.5 µM)	8 (≈ 18.5 µM)	8 (≈ 18.5 µM)	16 (≈ 36.9 µM)	8 (≈ 18.5 µM)	8 (≈ 18.5 µM)	8 (≈ 18.5 µM)	4 (≈ 9.23 µM)	4 (≈ 9.23 µM)	1 (≈ 2.31 µM)	16 (≈ 36.9 µM)	8 (≈ 18.5 µM)	8 (≈ 18.5 µM)	4 (≈ 9.23 µM)	EC50 (Erythrocyte): 27 µg/mL (≈ 62.3 µM); MIC (Enterococcus faecium): 4 µg/mL (≈ 9.23 µM); MIC (Escherichia coli [21]): 8 µg/mL (≈ 18.5 µM)
N#CC(Cc1cc(C(F)(F)F)cc(C(F)(F)F)c1)(Cc1cc(C(F)(F)F)cc(C(F)(F)F)c1)C(=O)NCCN	> 32	> 32	> 32	16 (≈ 27.6 µM)	18	9	> 32	> 32	16 (≈ 27.6 µM)	> 32	> 32	> 32	> 32	64 (≈ 110 µM)	> 32	8 (≈ 13.8 µM)	> 32	> 32	> 32	> 32	EC50 (Erythrocyte): 282 µg/mL (≈ 487 µM); MIC (Enterococcus faecium): 16 µg/mL (≈ 27.6 µM); MIC (Escherichia coli [21]): > 32 µg/mL
N=C(N)NCCNC(=O)C(CNC(=N)N)(Cc1ccc(F)c2ccccc12)Cc1ccc(F)c2ccccc12	> 32	> 32	> 32	4 (≈ 7.52 µM)	165	21	> 32	32 (≈ 60.2 µM)	4 (≈ 7.52 µM)	> 32	> 32	> 32	> 32	8 (≈ 15 µM)	32 (≈ 60.2 µM)	0.5 (≈ 0.941 µM)	> 32	32 (≈ 60.2 µM)	> 32	> 32	EC50 (Erythrocyte): 329 µg/mL (≈ 619 µM); MIC (Enterococcus faecium): 16 µg/mL (≈ 30.1 µM); MIC (Escherichia coli [21]): 32 µg/mL (≈ 60.2 µM)
